Laboratory results from article PMC2597579 (Neuroscience letters, 2008).
Where two headings read alike, the source gives them in different places.

Key:
[1] = molecular target: T1, α1β2γ2s GABAA receptor (rat subunits expressed in Xenopus laevis oocytes) (Rattus norvegicus, UniProt P18508+P62813+P63138); type: cell-based
GABAA receptor = details: cited from earlier work
α4β3γ1 GABAA receptor = details: insulin, α4β3γ1 isoform; ref [40]; cited from earlier work
[2] = molecular target: T1, α1β2γ2s GABAA receptor (rat subunits expressed in Xenopus laevis oocytes); type: cell-based; remark: listed apart in the source
How it was run: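 Rat α1, β2, γ2S cRNAs injected 1:1:1 into defolliculated stage IV–V Xenopus laevis oocytes, kept 2–3 days at 18°C. Two-electrode voltage clamp at −60 mV, room temperature, Ca-free frog Ringer's pH 7.5. […] Percent change from control peak; t-test.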

GABAA receptors = details: ref Wan et al. [39], cited from earlier work

T1 sequence (P62813 28-455): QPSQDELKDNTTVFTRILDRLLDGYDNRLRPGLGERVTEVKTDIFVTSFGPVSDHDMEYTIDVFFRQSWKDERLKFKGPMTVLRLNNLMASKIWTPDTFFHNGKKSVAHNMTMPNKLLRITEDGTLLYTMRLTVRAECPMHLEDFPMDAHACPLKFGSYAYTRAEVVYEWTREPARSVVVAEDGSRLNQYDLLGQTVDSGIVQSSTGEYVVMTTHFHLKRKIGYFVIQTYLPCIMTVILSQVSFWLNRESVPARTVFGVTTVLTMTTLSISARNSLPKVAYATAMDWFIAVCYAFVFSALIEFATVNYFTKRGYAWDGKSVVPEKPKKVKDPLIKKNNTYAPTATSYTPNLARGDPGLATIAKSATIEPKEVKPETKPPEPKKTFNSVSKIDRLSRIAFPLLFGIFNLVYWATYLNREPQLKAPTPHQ
T1 sequence (P63138 26-474): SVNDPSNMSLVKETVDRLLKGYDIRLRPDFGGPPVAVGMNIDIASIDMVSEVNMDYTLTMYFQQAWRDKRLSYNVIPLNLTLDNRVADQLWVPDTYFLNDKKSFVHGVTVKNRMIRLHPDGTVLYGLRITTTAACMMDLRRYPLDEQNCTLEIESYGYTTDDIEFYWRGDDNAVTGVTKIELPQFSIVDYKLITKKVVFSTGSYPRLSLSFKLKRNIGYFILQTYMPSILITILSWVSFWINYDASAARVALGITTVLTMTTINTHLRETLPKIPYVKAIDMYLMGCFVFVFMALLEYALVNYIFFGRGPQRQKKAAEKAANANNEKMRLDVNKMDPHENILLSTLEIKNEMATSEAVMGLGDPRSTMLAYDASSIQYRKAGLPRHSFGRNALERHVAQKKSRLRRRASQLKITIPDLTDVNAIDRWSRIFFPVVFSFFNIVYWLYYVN
T1 sequence (P18508 39-466): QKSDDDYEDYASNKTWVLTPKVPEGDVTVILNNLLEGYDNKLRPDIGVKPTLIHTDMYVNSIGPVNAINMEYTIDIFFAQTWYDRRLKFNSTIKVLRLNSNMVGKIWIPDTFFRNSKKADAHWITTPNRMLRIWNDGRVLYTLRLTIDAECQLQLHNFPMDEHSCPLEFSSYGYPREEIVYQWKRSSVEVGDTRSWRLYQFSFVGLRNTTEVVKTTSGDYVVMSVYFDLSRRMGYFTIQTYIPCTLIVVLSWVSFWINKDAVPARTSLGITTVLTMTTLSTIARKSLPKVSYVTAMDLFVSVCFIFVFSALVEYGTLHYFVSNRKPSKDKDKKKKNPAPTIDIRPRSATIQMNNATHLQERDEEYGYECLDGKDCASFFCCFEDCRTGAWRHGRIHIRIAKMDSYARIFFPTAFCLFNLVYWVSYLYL

## NCCCC(=O)O [GABA, γ-aminobutyric acid, reference compound]
[1]; concentration used for insulin dose response
  approximate EC30 of GABA: ~1 µM

## CN1CCc2cc3c(cc2[C@H]1[C@@H]1OC(=O)c2c1ccc1c2OCO1)OCO3 [bicuculline]
GABAA receptor; rightward shift in GABA EC50, no significant effect on maximal current, ref [2]
  type of GABAA antagonism: typical competitive inhibitor

## c1ccc2c(c1)Cc1ccccc1-n1c-2nnc1N1CCNCC1 [pitrazepin]
GABAA receptor; similar effects and shifts in GABA dose response curves, ref [14]
  type of GABAA antagonism: competitive inhibitors of the GABAA receptor

## COc1c(O[C@@H]2O[C@H](CO)[C@@H](O)[C@H](O)[C@H]2O)cc2c(c1OC)-c1ccc(SC)c(=O)cc1[C@@H](NC(C)=O)CC2 [thiocolchicoside]
GABAA receptor; similar effects and shifts in GABA dose response curves, ref [11]
  type of GABAA antagonism: competitive inhibitors of the GABAA receptor

## insulin: pancreatic peptide hormone; bovine form (cat I-5500) from Sigma, dissolved in 0.1% acetic acid
α4β3γ1 GABAA receptor
  type of inhibition: mixed type inhibition
[1]; 100 nM insulin, GABA dose response 0.1 µM to 1 mM
  maximal current with insulin, % of maximal: 99 ± 13%
[2]; 1 nM insulin + 1 µM GABA
  effect of insulin on GABA induced current: inhibits currents elicited by 1 µM GABA
[2]; 1 nM insulin, then 1 µM GABA only
  reversibility of the inhibitory effect of insulin: reversible
[2]; 100 nM insulin
  saturating insulin concentration: at or near saturating
[2]; 100 nM insulin + 1 µM GABA
  effect of insulin on GABA induced current: inhibits currents elicited by 1 µM GABA
[2]; 100 nM insulin + 100 µM GABA
  effect of insulin on GABA induced current: no significant effect
[2]; 100 nM insulin co-applied with 100 µM GABA (near saturating), not significant
  percent change in GABA induced current: −0.33 ± 2.0%
[2]; insulin co-applied with low (EC30–50) concentrations of GABA
  inhibition of GABA induced current: about 38%
[2]; stated in discussion, from insulin dose response
  affinity of insulin for the GABA receptor: nanomolar affinity for the GABA receptor
GABAA receptors; 500 nM insulin
  incubation time required for potentiating effect: at least 10 minutes
GABAA receptors; incubation at least 10 minutes
  insulin concentration required for potentiating effect: 500 nM
